Experiment [1] addresses T1, D(4) dopamine receptor (Homo sapiens, UniProt P21917).
T1 sequence (P21917 whole entry): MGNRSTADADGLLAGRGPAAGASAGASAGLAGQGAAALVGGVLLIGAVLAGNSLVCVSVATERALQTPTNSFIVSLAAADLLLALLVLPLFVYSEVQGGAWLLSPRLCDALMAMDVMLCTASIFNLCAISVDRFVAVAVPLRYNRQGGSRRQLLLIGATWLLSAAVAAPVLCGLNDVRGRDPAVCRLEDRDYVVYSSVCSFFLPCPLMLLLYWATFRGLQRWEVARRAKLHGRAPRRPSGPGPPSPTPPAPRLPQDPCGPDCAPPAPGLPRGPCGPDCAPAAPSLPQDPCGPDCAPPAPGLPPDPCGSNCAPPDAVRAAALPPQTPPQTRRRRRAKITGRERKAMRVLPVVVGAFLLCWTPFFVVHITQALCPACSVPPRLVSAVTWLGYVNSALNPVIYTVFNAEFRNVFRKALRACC
Nature of the experiment: Binding affinity using [3H]spiperone displacement from cloned human Dopamine receptor D4.2 expressed in CHO-K1 cells. Format: cell-based.

Experiment [2] concerns the target Dopamine D2 receptor (Homo sapiens). Nature of the experiment: Binding affinity using [3H]spiperone against cloned human Dopamine receptor D2L expressed in CHO-K1 cells.
For experiment [3], the target named is T2, 5-hydroxytryptamine receptor 1A (Mus musculus, UniProt Q64264).
T2 sequence (Q64264 whole entry): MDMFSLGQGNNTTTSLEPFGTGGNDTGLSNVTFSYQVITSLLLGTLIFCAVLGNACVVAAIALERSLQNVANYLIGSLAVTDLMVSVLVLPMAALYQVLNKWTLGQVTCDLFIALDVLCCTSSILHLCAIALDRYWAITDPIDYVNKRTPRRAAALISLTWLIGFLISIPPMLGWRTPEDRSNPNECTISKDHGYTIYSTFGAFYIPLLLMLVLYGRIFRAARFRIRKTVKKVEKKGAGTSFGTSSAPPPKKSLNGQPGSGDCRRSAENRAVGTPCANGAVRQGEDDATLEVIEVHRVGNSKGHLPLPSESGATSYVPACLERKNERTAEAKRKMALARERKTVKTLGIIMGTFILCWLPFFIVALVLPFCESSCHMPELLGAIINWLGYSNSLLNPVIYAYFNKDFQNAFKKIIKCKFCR
Put plainly: Compound was tested for binding affinity using [3H]8-OH-DPAT against 5-hydroxytryptamine 1A receptor.

Experiment [4] addresses 5-hydroxytryptamine receptor 2A (Bos taurus, UniProt Q75Z89). Put plainly: Compound was tested for binding affinity using [3H]ketanserin against 5-hydroxytryptamine 2 receptor.
Experiment [5] concerns the target D(3) dopamine receptor (Homo sapiens, UniProt P35462). Nature of the experiment: Compound was tested for binding affinity using [3H]spiperone against cloned human Dopamine receptor D3 expressed in CHO-K1 cells. Format: cell-based. The method, boiled down: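 Cloned human receptors expressed in CHO-K1 cells, displacement of [3H]spiperone; Ki from six concentrations run in triplicate, nonlinear regression.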

Experiment [6] has as its target T3, D(4) dopamine receptor (Homo sapiens) (UniProt P21917).
T3 sequence (whole entry): T1 sequence (P21917 whole entry)
Nature of the experiment: Compound was tested for the inhibition of [3H]thymidine uptake in CHO p-5 cells transfected with human Dopamine receptor D4.2. It is filed as functional, cell-based. The method, boiled down:
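Antagonism of quinpirole (full agonist) stimulated mitogenesis in CHO cells expressing human D4.2. After 18 h, [3H]thymidine 0.25 μCi/well for 2 h, trypsin 1 h, then filtered and counted. Intrinsic activity taken relative to quinpirole; IC50 derived.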

For experiment [7], the system named is Mus musculus. Put plainly: Behavioral effect expressed as reversal of prepulse inhibition of acoustic startle in mice, ip; active at 30 mg/kg. It is filed as functional, organism-based. Details: dose 30 mg/kg. The method, boiled down:
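Vehicle or test compound given ip 15 min before sc saline or apomorphine (0.25 mg/kg); 30-min session of 90 trials after 5-min 70 dB white-noise acclimation, prepulses 2–16 dB over background (20 ms), startle pulses 40 ms. %PPI from 16-dB prepulse; t-test; minimal effective dose reported.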

Experiment [8] concerns Rattus norvegicus. Nature of the experiment: Behavioral effect expressed as catalepsy test in rats, po; NA=Not active. Format: functional, organism-based. The method, boiled down:
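Rats dosed orally; front paws placed on an elevated bar, time (s) paws stayed on bar recorded over three consecutive 1-min trials, retested 2 h postdose. Value is mean response time for third trial.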

Experiment [9] has as its system Rattus norvegicus. Put plainly: Behavioral effect expressed as inhibition of spontaneous motor activity in rats, ip; NA=Not active. Format: functional, organism-based.
Experiment [10] deals with Rattus norvegicus. Nature of the experiment: Behavioral effect expressed as inhibition of amphetamine-stimulated locomotor activity in rats, ip. It is filed as functional.
In experiment [11] the test system is Rattus norvegicus. Put plainly: Compound was tested for the levels of hippocampal dopamine synthesis in rat after a dosage of 10 mg/kg intraperitoneally and expressed as % of control animals. It is filed as functional, Hippocampus. The following applies: route intraperitoneal.
In experiment [12] the test system is Rattus norvegicus. Nature of the experiment: Compound was tested for the levels of striatal dopamine synthesis in rat after a dosage of 10 mg/kg intraperitoneally and expressed as % of control animals. Format: functional. The following applies: route intraperitoneal.
Experiment [13] deals with T3, D(4) dopamine receptor (Homo sapiens). Put plainly: Ratio of receptor binding towards D2 to D4 receptor. A digest of the protocol:
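Ki from [3H]spiperone displacement at cloned human D2L and D4.2 receptors expressed in CHO-K1 cells. Six concentrations run in triplicate, fitted by nonlinear regression. Ratio taken as D2L Ki over D4.2 Ki.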

The target is the same in experiment [14]. Put plainly: Compound was tested for the inhibition of [3H]-thymidine uptake in CHO p-5 cells transfected with Dopamine receptor D4.2. Format: functional, cell-based.
Experiment [15] deals with Rattus norvegicus. Put plainly: Compound was tested for the levels of hippocampal dopamine synthesis in rat after a dosage of 10 mg/kg intraperitoneally and expressed as % of control. It is filed as functional, Hippocampus. The following applies: route intraperitoneal. The method, boiled down: (§1)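 Rats given drug 10 mg/kg ip 60 min before and NSD 1015 (decarboxylase inhibitor) 30 min before decapitation; striatal and hippocampal DOPA by HPLC with electrochemical detection, as percentage increase over control; mean of 4 animals.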

The test system of experiment [16] is Rattus norvegicus. Put plainly: Compound was tested for the levels of striatal dopamine synthesis in rat after a dosage of 10 mg/kg intraperitoneally and expressed as % of control. Format: functional. The settings on record: route intraperitoneal. A digest of the protocol: as §1

pKi: −log10 of the molar value. Calls of active or inactive are those of the source. No cut-off for these calls is given here.

5-hydroxytryptamine receptor 2A, sequence (Q75Z89 whole entry): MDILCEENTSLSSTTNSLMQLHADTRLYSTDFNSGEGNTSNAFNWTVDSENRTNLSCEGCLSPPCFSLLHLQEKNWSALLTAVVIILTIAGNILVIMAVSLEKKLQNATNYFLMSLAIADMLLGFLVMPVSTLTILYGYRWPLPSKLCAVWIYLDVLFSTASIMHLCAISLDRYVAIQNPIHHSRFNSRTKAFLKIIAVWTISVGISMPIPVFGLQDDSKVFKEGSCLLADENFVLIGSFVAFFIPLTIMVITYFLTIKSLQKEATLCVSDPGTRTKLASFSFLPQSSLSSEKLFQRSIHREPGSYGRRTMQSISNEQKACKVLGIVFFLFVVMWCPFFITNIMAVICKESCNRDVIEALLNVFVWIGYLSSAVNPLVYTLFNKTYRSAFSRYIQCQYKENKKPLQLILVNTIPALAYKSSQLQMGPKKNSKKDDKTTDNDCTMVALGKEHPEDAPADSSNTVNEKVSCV
D(3) dopamine receptor, sequence (P35462 whole entry): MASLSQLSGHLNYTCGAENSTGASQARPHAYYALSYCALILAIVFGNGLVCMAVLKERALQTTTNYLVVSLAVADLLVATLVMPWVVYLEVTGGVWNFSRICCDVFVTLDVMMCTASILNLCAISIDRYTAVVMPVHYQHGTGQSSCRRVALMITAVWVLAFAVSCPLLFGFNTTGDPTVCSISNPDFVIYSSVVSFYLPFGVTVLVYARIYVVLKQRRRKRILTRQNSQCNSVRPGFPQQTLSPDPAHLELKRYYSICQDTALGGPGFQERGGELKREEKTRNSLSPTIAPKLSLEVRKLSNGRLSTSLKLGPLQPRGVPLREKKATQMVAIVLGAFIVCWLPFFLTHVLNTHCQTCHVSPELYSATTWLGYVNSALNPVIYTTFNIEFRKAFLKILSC

Turning to `O=c1ccc2ccc(CN3CCN(c4ccc(Cl)cc4)CC3)cc2o1`, in [1], the negative-log Ki (pKi) (as a rule, the negative decadic logarithm of the Ki, by convention in mol/L) was 7.03.
Take `Cc1cccc(N2CCN(Cc3ccc4ccc(=O)oc4c3)CC2)c1`: the pKi in [1] is 7.49. In experiment [2], the Ki (commonly a dissociation constant, usually derived from enzyme kinetics or from competition with a known ligand) came to 4400 nM.
Regarding `Cc1ccccc1N1CCN(Cc2ccc3ccc(=O)oc3c2)CC1`, the pKi in [1] was 7.80. In experiment [2], this molecule gave a Ki of 1940 nM.
Turning to `Cc1ccc(N2CCN(Cc3ccc4ccc(=O)oc4c3)CC2)cc1C`, in experiment [1], the pKi is 7.85. In experiment [2], this molecule came in with a Ki of 433 nM.
Turning to `O=c1ccc2ccc(CNCCNc3ccccc3)cc2o1`, the pKi in experiment [3] was 5.43; in experiment [4], less than 5.36; in experiment [5], 6.37. Also, the Intrinsic activity in experiment [6] stood at 0%. Besides, the Behavioral effect entry in [7] is “Active”. Also, the Control entry in experiment [8] and in experiment [9] was “inactive” throughout. Further, the ED50 (usually the dose at which the effect has come halfway, by size or by number of responders) in [10] was found to be 3 mg/kg. Further, the Control is listed as 32% in [11] and 20% in [12].
In [1], `CCN(CCNc1ccccc1)Cc1ccc2ccc(=O)oc2c1` showed a pKi of 6.39.
With `CCN(CCNCc1ccc2ccc(=O)oc2c1)c1ccccc1`, the pKi in [1] was 5.57.
Regarding `Cc1ccc(N2CCN(Cc3ccc4ccc(=O)oc4c3)CC2)cc1Cl`, the pKi in experiment [1] was 8.16. In addition, in experiment [13], the Ratio is 852. This molecule also had an Intrinsic activity in experiment [6] of 0%. The Control in experiment [11] is reported as 27%; in experiment [12], 19%. The Ki in [2] is on record as 5882 nM.
`Cc1ccc(NCCNCc2ccc3ccc(=O)oc3c2)cc1` displayed an Intrinsic activity in experiment [6] of 0%.
With `O=c1ccc2ccc(CN3CC=C(c4ccccc4)CC3)cc2o1`, the pKi in experiment [1] is 8.36. This molecule also returned an inhibition constant (Ki) in experiment [2] of 121 nM.
Consider `COc1ccc(N2CCN(Cc3ccc4ccc(=O)oc4c3)CC2)cc1`, for which, in experiment [1], the pKi is 7.12.
Same read-out and setting: the figure for `O=c1ccc2ccc(CN3CCC(c4ccccc4)CC3)cc2o1` is 7.72.
`CC(C)(C)c1ccc(N2CCN(Cc3ccc4ccc(=O)oc4c3)CC2)cc1` showed a pKi in experiment [1] of 6.64.
Take `O=c1ccc2ccc(CN3CCN(c4ccccc4)CC3)cc2o1`: the pKi in experiment [1] is 7.57. This molecule came in with a Ki in experiment [2] of 5300 nM.
As for `O=c1ccc2ccc(CN3CCN(c4ccc(F)cc4)CC3)cc2o1`, in experiment [1], the pKi is 7.23.
With `Cc1cccc(N2CCN(Cc3ccc4oc(=O)ccc4c3)CC2)c1`, the pKi in [1] was 7.13.
Turning to `Cc1ccc(N2CCN(Cc3ccc4oc(=O)ccc4c3)CC2)cc1`, the pKi in experiment [1] was 7.96. In [14], the Intrinsic activity worked out at 0%. For the same molecule, the values for the Control in experiment [15] and in experiment [16] were -16% and 22%, respectively. The molecule further yielded a Ki in experiment [2] of 5836 nM.

(Values after ChEMBL document CHEMBL1132384, “Design, synthesis, and evaluation of chromen-2-ones as potent and selective human dopamine D4 antagonists” (J Med Chem, 1999).)
